Test results reported in ChEMBL document CHEMBL1148117, “Synthesis and structure-activity relationship study of lamellarin derivatives” (J Nat Prod, 2002).

Experiments:
HeLa = experiment: Cytotoxicity against human HeLa cells assessed as inhibition of colony formation after 5 to 8 days by colony assay; assay type: functional, cell-based
Method in brief: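 HeLa cells were seeded at 100-150 cells per well and grown with a range of compound concentrations in MEM with 10% fetal calf serum for 5-8 days at 37 °C under 5% CO2/95% air. Colonies were stained with 1% methylene blue in 50% methanol and counted; a cluster of 40 or more cells counted as one colony.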

[1] = tested on: Human immunodeficiency virus 1; experiment: Antiviral activity against HIV1 in cell cultures assessed as inhibition of viral replication; assay type: functional, organism-based
XC = experiment: Cytotoxicity against rat XC cells assessed as inhibition of colony formation after 5 to 8 days by colony assay; assay type: functional, cell-based
Method in brief: (§1)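 Colony-formation assay: 100-150 cells per well grown with varying concentrations of compound for 5-8 days at 37 °C under 5% CO₂/95% air. Colonies were stained with 1% methylene blue in 50% methanol and counted, with clusters of 40 or more cells scored as colonies. IC50 was estimated from dose-response curves.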

Vero = experiment: Cytotoxicity against african green monkey Vero cells assessed as inhibition of colony formation after 5 to 8 days by colony assay; assay type: cell-based; conditions: Chlorocebus sabaeus; method in brief: as §1
MDCK [2] = experiment: Cytotoxicity against MDCK cells assessed as inhibition of colony formation after 5 to 8 days by colony assay; assay type: cell-based; conditions: Canis lupus familiaris; method in brief: as §1
MDCK [3] = experiment: Cytotoxicity against MDCK cells at 1 mM by MTT assay; assay type: cell-based, Canis lupus familiaris; conditions: dog, 1000 µM

SMILES	IC50 (HeLa)	further results
COc1cc(-c2c3c4ccccc4oc(=O)c3n3ccc4cc(O)c(OC)cc4c23)ccc1O	4 µM	
COc1ccc2oc(=O)c3c(c(-c4ccc(O)c(OC)c4)c4c5cc(OC)c(O)cc5ccn43)c2c1	0.85 µM	
COc1ccc(-c2c3c4cc5c(cc4oc(=O)c3n3ccc4cc(OC)c(OC)cc4c23)OCO5)cc1OC	> 100 µM	
COc1cc2c(cc1O)oc(=O)c1c2c(-c2ccc(OC)c(OC)c2)c2c3cc(OC)c(OC)cc3ccn21	2.5 µM	
O=c1oc2ccccc2c2c(-c3ccc(O)c(O)c3)c3c4cc(O)c(O)cc4ccn3c12	1.1 µM	
CC(=O)Oc1ccc(-c2c3c4cc(OC(C)=O)c(OC(C)=O)cc4oc(=O)c3n3ccc4cc(OC(C)=O)c(OC(C)=O)cc4c23)cc1OC(C)=O	11 µM	
COc1cc(-c2c3c4ccc(O)cc4oc(=O)c3n3ccc4cc(O)c(OC)cc4c23)ccc1O	0.0395 µM	
COc1cccc(-c2c3c4cc(OC)c(O)cc4oc(=O)c3n3ccc4cc(O)c(OC)cc4c23)c1	0.07 µM	
COc1ccc(-c2c3c4cc(OC)c(OS(=O)(=O)O)cc4oc(=O)c3n3ccc4cc(OC)c(OC)cc4c23)cc1O		IC50 [1]: 8 µM
COc1cc2c(cc1O)oc(=O)c1c2c(-c2ccc(O)cc2)c2c3cc(OC)c(O)cc3ccn21	0.038 µM	
COc1ccc(-c2c3c4ccccc4oc(=O)c3n3ccc4cc(OC)c(OC)cc4c23)cc1OC	5.7 µM	IC50 (XC): 5.6 µM; IC50 (Vero): 4.7 µM; IC50 (MDCK [2]): 5.6 µM
COc1cc(-c2c3c4cc(OC)c(O)cc4oc(=O)c3n3ccc4cc(O)c(OC)cc4c23)ccc1O [LAMELLARIN D]	0.0105 µM	IC50 (XC): 0.0124 µM; IC50 (Vero): 0.0105 µM; IC50 (MDCK [2]): 0.0225 µM; Activity (MDCK [3]): Non-toxic
O=c1oc2cc(O)c(O)cc2c2c(-c3ccc(O)c(O)c3)c3c4cc(O)c(O)cc4ccn3c12 [LAMELLARIN H]	> 100 µM	
CO[C@@]12[C@H](COC(N)=O)C3=C(C(=O)C(C)=C(N)C3=O)N1C[C@@H]1N[C@@H]12 [MITOMYCIN]	0.068 µM	
